# In the library only some 1.2% were active in any assay of this set; here they are far more common.
# NSD2 inh = inhibitors of human histone methyltransferase NSD2; O96028; NSD2 peptide methylation, AlphaScreen, 120 min; inhibition, % at 12.5 µM; hit rate 0.54% among 310,000; AID 743445; in the data active means inhibition above about 50%
# SUMO HTRF inh = SUMOylation inhibition. HTRF SUMOylation assay, SAE1/SAE2 + UBC9, in vitro. P63279. AID 2006. hit rate 0.36% among 290,000. inhibition, % at 35 µM; in the data active means inhibition above about 50%, passing the limit was not always enough
# Target sequence (P63279 whole entry, looked up): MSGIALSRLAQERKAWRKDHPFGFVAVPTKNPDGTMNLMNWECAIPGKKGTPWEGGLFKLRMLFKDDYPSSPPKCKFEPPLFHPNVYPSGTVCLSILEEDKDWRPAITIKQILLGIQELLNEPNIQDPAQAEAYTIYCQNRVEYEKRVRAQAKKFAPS
# TDP2 absorb = TDP2 (human) inhibition, absorbance primary screen. recombinant TDP2, T5PNP hydrolysis, p-nitrophenol absorbance 415 nm. inhibition, % at 12.8 µM. hit rate 0.34% among 370,000. AID 720702;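 active means inhibition above the mean of all tested compounds plus 3 SD, set per campaign, cut at about 25% in these data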;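 further: 0% = DMSO with enzyme and 100% = buffer with substrate but no TDP2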
# Target sequence (O95551 whole entry, looked up): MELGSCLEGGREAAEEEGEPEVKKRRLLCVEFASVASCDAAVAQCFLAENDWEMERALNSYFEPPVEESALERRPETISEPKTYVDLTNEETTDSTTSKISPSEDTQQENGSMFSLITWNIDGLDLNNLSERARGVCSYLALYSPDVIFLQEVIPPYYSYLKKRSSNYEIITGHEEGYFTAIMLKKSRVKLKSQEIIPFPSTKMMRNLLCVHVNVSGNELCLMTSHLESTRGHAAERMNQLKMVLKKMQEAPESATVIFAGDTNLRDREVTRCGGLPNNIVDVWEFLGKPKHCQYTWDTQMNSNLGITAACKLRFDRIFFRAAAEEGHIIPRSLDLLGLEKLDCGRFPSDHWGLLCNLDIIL
#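 Test system: Human TDP2 enzyme | Reagent: 5 mM T5PNP | Compound dosing: 12.8 µM single point, 1% DMSO | Incubation: Enzyme reaction with compound for 2 h at 37 °C | Technique: p-Nitrophenol epi absorbance | Read-out: % inhibition relative to enzyme-containing and enzyme-free wells | Benchmarks: High control without enzyme, low control DMSO plus TDP2 | Replicates: Singlicate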
# CTSL1 counter = blocks F. hepatica cathepsin L1 in PFM18AAP counter-screen; recombinant F. hepatica cathepsin L1, Z-Leu-Arg-MCA fluorescence; inhibition, % at 5.96 µM; hit rate 0.49% among 300,000;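 active means inhibition above the mean of all tested compounds plus 3 SD, set per screening campaign, cut at about 17% in these data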;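 further: 0% = plate median of test compound wells and 100% = 1 µM Z-Phe-Ala-diazomethylketone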
# An asterisk follows results filed as active; x = no result given; + = active, no number.
SMILES,NSD2 inh,SUMO HTRF inh,TDP2 absorb,CTSL1 counter
Cc1nn(C)c(C)c1NC(=O)Nc1cccc(C(F)(F)F)c1,x,-14,0,1
CC(C)CC(NS(=O)(=O)c1ccc2c(c1)oc(=O)n2C)C(=O)N1CC=C(c2ccccc2)CC1 (configuration not stated),x,15,1,77*
Cc1ccc(-c2nc3c(Cl)cc(C(F)(F)F)cn3c2Cc2ccccc2)cc1,x,x,-4,x
O=C1Nc2cnc(Cl)nc2Nc2ccc(Cl)cc21,-9,x,2,x
COc1ccccc1OCc1nc(C#N)c(NCCCn2ccnc2)o1,-6,8,2,2
Cc1nc2c(-c3ccc(Cl)cc3)cnn2c(N)c1-c1ccc(F)cc1,-1,-3,2,1
O=C1c2sc3nc4n(c(=O)c3c2CCC1Br)CCCCC4 (configuration not stated),+,-1,-2,1
NC(=S)N/N=C/c1ccc2cccc(OCc3ccccc3)c2n1,10,43,5,18*
COc1ccc(/C=N/Nc2cc(N(C)C)nc(N(C)C)n2)cc1,33,95*,2,0
COCc1[nH]nc2c1C(c1ccc(C)cc1)NC2=O (configuration not stated),x,x,-12,x
CC(C)N1CCN(Cc2nc(-c3ccccc3)cs2)CC1CCO (configuration not stated),-1,16,10,20*
CCCNC(=O)c1cc(C2CCCCN2S(=O)(=O)Cc2cccc(C(F)(F)F)c2)on1 (configuration not stated),x,x,8,x
O=C(Nc1ccc(C(=O)N2CCCCC2)cc1)[C@H]1O[C@@H](n2ccc(=O)[nH]c2=O)[C@H](O)[C@@H]1O,x,x,-3,x
CCOC(=O)c1c(-c2ccc(C)o2)csc1NC(=O)CSc1nnc(C)s1,0,13,10,2
COc1cc(C=Nn2c(-c3ccccc3F)n[nH]c2=S)ccc1OCc1ccccc1,1,x,12,x
COC(=O)[C@]12C[C@H](CC(=O)NCCCCc3ccccc3)C(=O)N(Cc3ccco3)C1=C[C@H](C(C)(C)C)O[C@@H]2C,x,x,-7,x
Cc1cc(SCC(=O)NCC(c2cccs2)N2CCOCC2)c(C)cc1Br (configuration not stated),-3,x,-11,2
Cc1ccc(-n2nc(C)c3c2OC(N)=C(C#N)C3c2ccoc2)cc1 (configuration not stated),5,85,9,1
COc1ccc(N)c2c1C(=O)c1ccccc1C2=O,x,-69,-4,1
CCOc1ccc(N=C2NC(=O)C(CC(=O)Nc3ccccc3)S2)cc1 (configuration not stated),1,9,-3,19*
CCNC(=O)Oc1ccc[nH]c1=O,23,88*,5,4
O=[N+]([O-])c1cccc(C=Nc2cccc3ccccc23)c1O,1,51*,2,3
COC(=O)CN(C#N)c1nc(NC(C)C)nc(OC)n1,0,-2,6,80*
O=S(=O)(c1ccc(N2CCC(c3ccc(Cl)cc3)=N2)cc1)N(CCO)CCO,-6,41,5,14
CN(C)C=Nc1nc2c(Br)ccc(Br)c2cc1C(=O)NCC(C)(C)C,x,x,9,x
SMILES,NSD2 inh,SUMO HTRF inh,TDP2 absorb,CTSL1 counter
Cc1cc(C)n(CC(O)Cn2c(C)c(C)c3ccccc32)n1 (configuration not stated),14,-6,5,19*
Oc1ccc(C=Nc2ccc(N3CCOCC3)cc2)c(O)c1,3,-6,12,4
O=C(CSc1nc2ccccc2n1CC(=O)N1CCCC1)N1CCN(C(=O)c2ccco2)CC1,x,10,4,27*
O=C1C(Cl)=C(NCc2cccnc2)C(=O)c2ccccc21,48,11,11,27*
COC(=O)[C@]12C[C@H](CC(=O)NCc3ccc(C)o3)C(=O)N(Cc3ccc4c(c3)OCO4)C1=C[C@H](COCc1ccccc1)O[C@@H]2C,x,x,-3,x
NCCCCCc1nnc(SCC(=O)Nc2cccc(Cl)c2)o1,5,7,-7,17*
Nc1c(/C=C2/C=CC(=O)C(O)=C2)c(=O)nc2sc(CC(=O)N3CCCCC3)nn12,142*,25,-13,1
COCC(=O)OC1CCn2c1nc1c2C(=O)C(C)=C(NC(C)=O)C1=O (configuration not stated),x,x,89*,x
O=S(=O)(c1cccc2ccccc12)N1CCC2CC1c1cc(Cl)ccc12 (configuration not stated),x,x,5,x
CCOC(=O)c1c(C)oc(NC(=O)CCl)c1C(=O)OCC,-2,-1,0,84*
Clc1cc(Br)ccc1OCCN1CCOCC1,-1,8,6,-2
COC(=O)c1cc(OC)cc(O)c1C(=O)c1c(O)cc(C)cc1O,x,16,14,52*
CN1c2ccccc2C(C)(C)C12C=Cc1cc(O)ccc1O2 (configuration not stated),4,1,0,-2
Cc1c(C#N)c(N)nc2c3c(sc12)NC(=O)CC3c1ccccc1 (configuration not stated),65*,0,-1,4
O=C(CCl)Nc1cn(-c2ccccc2)nc1-c1ccc(F)cc1,-6,-1,-4,77*
CS(=O)(=O)c1ccccc1C(=O)NC1CCCc2ccccc21 (configuration not stated),-1,6,1,21*
C#CC(=O)N(c1ccc(OC)cc1OC)C(C(=O)NC1CCCC1)c1cccs1 (configuration not stated),36,0,6,30*
Cn1cc(Cc2ccc(C(=O)N3CCCCC3)cn2)c2ccccc21,x,x,-2,x
CSc1ccccc1C(=O)N(C)Cc1ccccc1,26,4,9,-2
CC1(C)CC(=O)C2=C(C1)c1c(ccc3ccccc13)NC2c1ccc(Br)o1 (configuration not stated),x,6,3,57*
COCCN1C=C2C(=O)C(C)(OC(=O)CCC(=O)OC)C(=O)C=C2C=C1C1CC1 (configuration not stated),x,22,x,12
CCOc1cc(/C=C(\C#N)C(=O)Nc2cccc(C(=O)O)c2)ccc1OCc1ccc(Br)cc1,-1,62*,-5,0
COc1ccc(S(=O)(=O)Nc2ccc(O)c3ccccc23)cc1,4,71,42*,-3
N=C1/C(=C\c2ccc(-c3cccc(C(=O)O)c3)o2)C(=O)N=C2SC=C(c3ccccc3)N12,x,33,8,6
O=C1NC(c2ccc(Br)cc2)=N/C1=C/c1ccco1,-2,51*,-1,0
O=C(Cc1nnc(NC(=O)c2ccccc2)s1)N/N=C\c1ccc(O)c(O)c1,68*,14,-7,8
Cc1cccc(-c2cccc3c4c([nH]c23)[C@@H]2C[C@H](N(C)C(=O)C3CCCCC3)[C@H]([C@H](C)O)CN2CC4)c1,x,x,-10,x

# Screening results as filed in PubChem.
